Data: ChEMBL document CHEMBL1126812, “Further insights into the molecular mechanisms of action of the serotonergic neurotoxin 5,7-dihydroxytryptamine” (J Med Chem, 1993)

Tests used:
[1] = tested on: Mus musculus; assay: Effect of central administration on whole mouse brain 5-hydroxyindole-3-acetic acid (5-HIAA) level after 1 day; format: functional, organism-based
Method in brief: (§1)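 Adult male outbred Hsd:ICR mice (25-35 g) under light ether anesthesia received a single 25 or 30 µg (free base) intracranial dose near the left lateral ventricle. Vehicle was 5 µL isotonic saline with 1.0 mg/mL ascorbate, and controls got vehicle alone. Mice were killed by focused microwave (250 ms, 7.0 kW) at 1 h, 1 day or 1 week. Brains were homogenized, spun at 50 000g (4 °C, 1 h) and filtered. Amines and metabolites were measured by LCEC as % of control ± sem, n = 11-18.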

[2] = tested on: Mus musculus; assay: Effect of central administration on whole mouse brain 5-hydroxyindole-3-acetic acid (5-HIAA) level after 1 hr; format: functional, organism-based; method in brief: as §1
[3] = tested on: Mus musculus; assay: Effect of central administration on whole mouse brain 5-hydroxyindole-3-acetic acid (5-HIAA) level after 1 week; format: functional, organism-based; method in brief: as §1
[4] = tested on: Mus musculus; assay: Effect of central administration on whole mouse brain 5-hydroxytryptamine (5-HT) after 1 day; format: functional, organism-based; method in brief: as §1
[5] = tested on: Mus musculus; assay: Effect of central administration on whole mouse brain acetylcholine (ACh) level after 1 day; format: functional, organism-based
Method in brief: (§2)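 The dosing, vehicle, controls, microwave sacrifice, timepoints and brain processing were the same as for the amine lines. Whole mouse brain ACh and choline were measured by LCEC on 20 µL aliquots of the filtered 50 000g supernate, which had been stored at -80 °C. Values are % of vehicle controls ± sem, n = 11-18 per group.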

[6] = tested on: Mus musculus; assay: Effect of central administration on whole mouse brain acetylcholine (ACh) level after 1 hr; format: functional, organism-based; method in brief: as §2
[7] = tested on: Mus musculus; assay: Effect of central administration on whole mouse brain acetylcholine (ACh) level after 1 week; format: functional, organism-based; method in brief: as §2
[8] = tested on: Mus musculus; assay: Effect of central administration on whole mouse brain cholin (Ch) level after 1 day; format: functional, organism-based; method in brief: as §2
[9] = tested on: Mus musculus; assay: Effect of central administration on whole mouse brain cholin (Ch) level after 1 hr; format: functional, organism-based; method in brief: as §2
[10] = tested on: Mus musculus; assay: Effect of central administration on whole mouse brain cholin (Ch) level after 1 week; format: functional, organism-based; method in brief: as §2
[11] = tested on: Mus musculus; assay: Effect of central administration on whole mouse brain dopamine (DA) level after 1 day; format: functional, organism-based; method in brief: as §1
[12] = tested on: Mus musculus; assay: Effect of central administration on whole mouse brain dopamine (DA) level after 1 hr; format: functional, organism-based; method in brief: as §1
[13] = tested on: Mus musculus; assay: Effect of central administration on whole mouse brain homovanillic acid (HAV) level after 1 day; format: functional, organism-based; method in brief: as §1
[14] = tested on: Mus musculus; assay: Effect of central administration on whole mouse brain homovanillic acid (HAV) level after 1 hr; format: functional, organism-based; method in brief: as §1
[15] = tested on: Mus musculus; assay: Effect of central administration on whole mouse brain norepinephrine (NE) level after 1 day; format: functional, organism-based; method in brief: as §1
[16] = tested on: Mus musculus; assay: Effect of central administration on whole mouse brain norepinephrine (NE) level after 1 hr; format: functional, organism-based; method in brief: as §1
[17] = tested on: Mus musculus; assay: Effect of central administration on whole mouse brain norepinephrine (NE) level after 1 week; format: functional, organism-based; method in brief: as §1
[18] = tested on: Mus musculus; assay: Effect of central administration on whole mouse brain 5-HT (5-HT) after 1 hr; format: functional, organism-based; method in brief: as §1
[19] = tested on: Mus musculus; assay: Effect of central administration on whole mouse brain 5-HT (5-HT) after 1 week; format: functional, organism-based; method in brief: as §1
[20] = tested on: Mus musculus; assay: Effect of central administration on whole mouse brain 3,4-di hydroxyphenylacetic acid (DOPAC) level after 1 day; format: functional, organism-based; method in brief: as §1
[21] = tested on: Mus musculus; assay: Effect of central administration on whole mouse brain 3,4-di hydroxyphenylacetic acid (DOPAC) level after 1 hr; format: functional, organism-based; method in brief: as §1
[22] = tested on: Mus musculus; assay: Effect of central administration on whole mouse brain 3,4-di hydroxyphenylacetic acid (DOPAC) level after 1 week; format: functional, organism-based; method in brief: as §1
[23] = tested on: Mus musculus; assay: Weight which caused death of 50% of the treated animals within 1 hr following drug administration; format: ADME, organism-based; details: in vivo
Method in brief: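 Adult male outbred Hsd:ICR albino mice, 25-35 g, given compound (dose as free base) intracranially near the left lateral ventricle under light ether anesthesia, in 5 µL isotonic saline containing 1.0 mg/mL ascorbic acid. Deaths within 1 h were scored, and LD50 (injected weight) was derived by Dixon's statistical method, reported as mean ± standard deviation on a log microgram scale.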

[24] = tested on: Mus musculus; assay: Effect of central administration on whole mouse brain 5-hydroxyindole-3-acetic acid(5-HIAA)level after 1 week; format: functional, organism-based; method in brief: as §1
[25] = tested on: Mus musculus; assay: Effect of central administration on whole mouse brain 3,4-di hydroxyphenylacetic acid (DOPAC)level after 1 week; format: functional, organism-based; method in brief: as §1
[26] = tested on: Mus musculus; assay: Effect of central administration on whole mouse brain 5-hydroxyindole-3-acetic acid(5-HIAA)level after 1 day; format: functional, organism-based; method in brief: as §1
[27] = tested on: Mus musculus; assay: Effect of central administration on whole mouse brain 5-hydroxyindole-3-acetic acid(5-HIAA)level after 1 hr; format: functional, organism-based; method in brief: as §1
[28] = tested on: Mus musculus; assay: Effect of central administration on whole mouse brain 5-hydroxytryptamine (5-HT) level after 1 day; format: functional, organism-based; method in brief: as §1
[29] = tested on: Mus musculus; assay: Effect of central administration on whole mouse brain 5-hydroxytryptamine (5-HT) level after 1 week; format: functional, organism-based; method in brief: as §1
[30] = tested on: Mus musculus; assay: Effect of central administration on whole mouse brain choline (Ch) level after 1 day; format: functional, organism-based; method in brief: as §2
[31] = tested on: Mus musculus; assay: Effect of central administration on whole mouse brain choline (Ch) level after 1 hr; format: functional, organism-based; method in brief: as §2
[32] = tested on: Mus musculus; assay: Effect of central administration on whole mouse brain dopamine (DA) level after 1 week; format: functional, organism-based; method in brief: as §1
[33] = tested on: Mus musculus; assay: Effect of central administration on whole mouse brain homovanillic acid (HAV) level after 1 week; format: functional, organism-based; method in brief: as §1
[34] = tested on: Mus musculus; assay: Effect of central administration on whole mouse brain choline (Ch) level after 1 week; format: functional, organism-based; method in brief: as §2

SMILES | Level [5] | Level [6] | Level [7] | Level [11] | Level [12] | Level [13] | Level [14] | Level [15] | Level [16] | Level [17] | Level [18] | Level [20] | Level [21] | LD50 [23] | further results
NCCc1c[nH]c2c1C(=O)C(O)=C(C1=C(O)c3[nH]cc(CCN)c3C(=O)C1=O)C2=O | 78% | 83% | 123% | 85% | 97% | 85% | 102% | 82% | 95% | 89% | 88% | 116% | 74% | 25.4 µg | Level [1]: 76%; Level [2]: 118%; Level [3]: 152%; Level [4]: 75%; Level [8]: 78%; Level [9]: 126%; Level [10]: 115%; Level [19]: 103%; Level [22]: 101%
NCCc1c[nH]c2c1C(=O)C(=O)C=C2O | 65% | 100% | 107% | 79% | 92% | 92% | 147% | 84% | 80% | 114% | 89% | 107% | 54% | 29.6 µg | Level [24]: 106%; Level [25]: 117%; Level [26]: 82%; Level [27]: 159%; Level [28]: 72%; Level [29]: 104%; Level [30]: 57%; Level [31]: 153%; Level [32]: 114%; Level [33]: 112%; Level [34]: 106%
NCCc1c[nH]c2c(O)cc(O)cc12 |  |  |  |  |  |  |  |  |  |  |  |  |  | 51.8 µg | 
